Assay [1] deals with T1, Tyrosine-protein phosphatase non-receptor type 1 (Homo sapiens, UniProt P18031).
T1 sequence (P18031 whole entry): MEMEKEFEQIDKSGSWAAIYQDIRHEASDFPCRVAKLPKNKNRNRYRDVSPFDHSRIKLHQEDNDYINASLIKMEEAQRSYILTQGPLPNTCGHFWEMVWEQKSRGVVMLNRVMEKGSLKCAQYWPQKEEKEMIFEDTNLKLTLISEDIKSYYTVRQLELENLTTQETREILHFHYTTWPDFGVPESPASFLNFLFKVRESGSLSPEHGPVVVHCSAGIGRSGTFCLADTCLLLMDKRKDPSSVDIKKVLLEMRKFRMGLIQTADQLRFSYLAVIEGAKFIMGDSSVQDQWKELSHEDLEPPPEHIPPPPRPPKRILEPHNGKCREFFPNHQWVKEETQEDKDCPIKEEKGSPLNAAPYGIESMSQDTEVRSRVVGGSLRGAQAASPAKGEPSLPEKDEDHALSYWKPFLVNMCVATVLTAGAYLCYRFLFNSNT
Briefly: Inhibition of PTP1B (unknown origin). The method in brief: (§1)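 PTP1B enzymatic assay with RK-682 as the positive control. For the single-point screen, compounds were tested at a final 100 µM. For dose–response, inhibition was measured over a range of compound concentrations, and IC50 was obtained by regression analysis.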

The target of assay [2] is Dual specificity protein phosphatase 3 (Homo sapiens) (UniProt P51452). The assay is described as follows: Inhibition of VHR (unknown origin) assessed as inhibition rate at 75 uM.
Chain of Dual specificity protein phosphatase 3 (Homo sapiens) (P51452 whole entry, looked up): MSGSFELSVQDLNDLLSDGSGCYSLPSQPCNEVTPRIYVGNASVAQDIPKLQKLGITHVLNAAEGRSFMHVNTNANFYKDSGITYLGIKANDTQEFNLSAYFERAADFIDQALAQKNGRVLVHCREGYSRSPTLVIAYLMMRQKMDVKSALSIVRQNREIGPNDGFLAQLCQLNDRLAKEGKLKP
For assay [3], the species on record is Homo sapiens. Briefly: Ratio of inhibition rate for PTP1B (unknown origin) at 75 uM to inhibition rate for SHP2 (unknown origin) at 75 uM.
Assay [4] concerns the target T2, Tyrosine-protein phosphatase non-receptor type 2 (Homo sapiens) (UniProt P17706).
T2 sequence (whole entry): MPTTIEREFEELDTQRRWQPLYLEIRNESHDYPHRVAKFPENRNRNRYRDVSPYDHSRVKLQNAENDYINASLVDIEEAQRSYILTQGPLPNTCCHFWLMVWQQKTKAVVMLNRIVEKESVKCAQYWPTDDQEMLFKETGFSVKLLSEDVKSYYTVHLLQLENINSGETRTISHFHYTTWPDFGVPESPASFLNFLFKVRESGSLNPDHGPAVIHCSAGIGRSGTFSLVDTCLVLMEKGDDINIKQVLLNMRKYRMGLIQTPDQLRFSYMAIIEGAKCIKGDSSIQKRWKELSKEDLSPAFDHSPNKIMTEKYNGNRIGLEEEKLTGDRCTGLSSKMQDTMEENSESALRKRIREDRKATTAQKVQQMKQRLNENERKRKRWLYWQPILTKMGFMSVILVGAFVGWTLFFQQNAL
Briefly: Inhibition of TCPTP (unknown origin) assessed as inhibition rate at 75 uM.

For assay [5], the target named is T3, Tyrosine-protein phosphatase non-receptor type 11 (Homo sapiens) (UniProt Q06124).
T3 sequence (whole entry): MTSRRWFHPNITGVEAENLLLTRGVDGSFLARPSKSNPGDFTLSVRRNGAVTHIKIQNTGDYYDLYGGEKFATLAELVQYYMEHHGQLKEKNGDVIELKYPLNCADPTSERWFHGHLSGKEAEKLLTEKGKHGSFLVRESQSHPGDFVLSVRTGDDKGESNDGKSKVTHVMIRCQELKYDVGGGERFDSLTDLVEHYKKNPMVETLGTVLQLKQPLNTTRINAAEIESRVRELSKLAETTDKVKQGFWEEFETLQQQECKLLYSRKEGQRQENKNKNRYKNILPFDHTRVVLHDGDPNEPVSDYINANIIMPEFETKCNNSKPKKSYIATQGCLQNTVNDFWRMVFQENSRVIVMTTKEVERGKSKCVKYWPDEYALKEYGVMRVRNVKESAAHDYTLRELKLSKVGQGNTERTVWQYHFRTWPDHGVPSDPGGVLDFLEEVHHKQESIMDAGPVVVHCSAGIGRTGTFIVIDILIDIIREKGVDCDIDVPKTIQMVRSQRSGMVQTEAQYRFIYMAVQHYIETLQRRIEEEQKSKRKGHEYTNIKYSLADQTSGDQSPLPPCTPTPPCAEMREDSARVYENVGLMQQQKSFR
The assay is described as follows: Inhibition of SHP2 (unknown origin) assessed as inhibition rate at 75 uM.

The target of assay [6] is Tyrosine-protein phosphatase non-receptor type 6 (Homo sapiens) (UniProt P29350). The assay is described as follows: Inhibition of SHP1 (unknown origin) assessed as inhibition rate at 75 uM.
Chain of Tyrosine-protein phosphatase non-receptor type 6 (Homo sapiens) (P29350 whole entry): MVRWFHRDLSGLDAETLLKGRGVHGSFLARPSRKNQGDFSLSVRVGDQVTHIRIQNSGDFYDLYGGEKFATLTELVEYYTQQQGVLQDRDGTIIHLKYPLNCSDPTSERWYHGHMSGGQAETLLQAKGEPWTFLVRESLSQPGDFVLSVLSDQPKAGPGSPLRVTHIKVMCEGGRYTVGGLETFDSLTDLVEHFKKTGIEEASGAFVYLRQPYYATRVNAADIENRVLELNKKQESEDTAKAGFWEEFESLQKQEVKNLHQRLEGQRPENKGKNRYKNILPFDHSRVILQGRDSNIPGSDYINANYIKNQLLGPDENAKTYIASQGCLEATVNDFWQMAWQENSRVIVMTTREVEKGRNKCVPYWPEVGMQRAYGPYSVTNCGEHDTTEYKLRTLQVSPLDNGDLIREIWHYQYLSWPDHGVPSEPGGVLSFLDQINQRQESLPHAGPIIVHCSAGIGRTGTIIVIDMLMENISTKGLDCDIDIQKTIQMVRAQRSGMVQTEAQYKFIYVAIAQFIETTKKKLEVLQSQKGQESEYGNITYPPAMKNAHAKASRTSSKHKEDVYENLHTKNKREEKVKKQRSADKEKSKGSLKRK
The species entered for assay [7] is Homo sapiens. Briefly: Ratio of inhibition rate for PTP1B (unknown origin) at 75 uM to inhibition rate for VHR (unknown origin) at 75 uM.
For assay [8], the target named is T4, Tyrosine-protein phosphatase non-receptor type 1 (Homo sapiens) (UniProt P18031).
T4 sequence (whole entry): T1 sequence (P18031 whole entry)
Briefly: Inhibition of PTP1B (unknown origin) assessed as inhibition rate at 75 uM.

Assay [9] is filed under the species Homo sapiens. The assay is described as follows: Ratio of inhibition rate for PTP1B (unknown origin) at 75 uM to inhibition rate for SHP1 (unknown origin) at 75 uM.
Assay [10] deals with T1, Tyrosine-protein phosphatase non-receptor type 1. The assay is described as follows: Non-competitive inhibition of PTP1B (unknown origin) assessed as hydrolysis of para-nitrophenylphosphate by Lineweaver-Burk plot. The method in brief: (§2)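 Kinetic study of PTP1B varying both compound and p-nitrophenylphosphate substrate concentrations. Mode was read from Lineweaver–Burk plots. Slopes from those plots were replotted against compound concentration (secondary plot), and Ki was calculated from that plot.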

Assay [11] is filed under the species Homo sapiens. Briefly: Ratio of inhibition rate for PTP1B (unknown origin) at 75 uM to inhibition rate for TCPTP (unknown origin) at 75 uM.
For assay [12], the target named is Tyrosine-protein phosphatase non-receptor type 6 (Homo sapiens) (UniProt P29350). The assay is described as follows: Inhibition of SHP1 (unknown origin) assessed as inhibition rate at 100 uM.
Assay [13] has as its target T2, Tyrosine-protein phosphatase non-receptor type 2 (Homo sapiens). Briefly: Inhibition of TCPTP (unknown origin) assessed as inhibition rate at 100 uM.
In assay [14] the target is T3, Tyrosine-protein phosphatase non-receptor type 11 (Homo sapiens). Briefly: Inhibition of SHP2 (unknown origin) assessed as inhibition rate at 100 uM.
For assay [15], the species on record is Homo sapiens. The assay is described as follows: Ratio of inhibition rate for PTP1B (unknown origin) at 75 uM to inhibition rate for VHR (unknown origin) at 100 uM.
Assay [16] concerns the target Dual specificity protein phosphatase 3 (Homo sapiens) (UniProt P51452). Briefly: Inhibition of VHR (unknown origin) assessed as inhibition rate at 100 uM.
The species entered for assay [17] is Homo sapiens. The assay is described as follows: Ratio of inhibition rate for PTP1B (unknown origin) at 75 uM to inhibition rate for SHP1 (unknown origin) at 100 uM.
The next assay has as its system HepG2. Briefly: Induction of Akt phosphorylation in insulin-stimulated human HepG2 cells assessed as pAkt/Akt ratio at 50 uM after 5 mins by western blotting analysis relative to control. It counts as functional. The method in brief: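 HepG2 cells were treated with compound at 50 µM, then stimulated with insulin. pAkt was assessed by western blotting at 0 and 5 min after insulin. DMSO served as the negative control and sodium orthovanadate (200 µM) as the positive control. Values are expressed relative to control.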

Assay [18] is filed under the species Homo sapiens. The assay is described as follows: Ratio of inhibition rate for PTP1B (unknown origin) at 75 uM to inhibition rate for TCPTP (unknown origin) at 100 uM.
For assay [19], the species on record is Homo sapiens. Briefly: Ratio of inhibition rate for PTP1B (unknown origin) at 75 uM to inhibition rate for SHP2 (unknown origin) at 100 uM.
The target of assay [20] is T4, Tyrosine-protein phosphatase non-receptor type 1 (Homo sapiens). The assay is described as follows: Inhibition of PTP1B (unknown origin) assessed as inhibition rate at 100 uM. The method in brief: as §1
Assay [21] addresses T1, Tyrosine-protein phosphatase non-receptor type 1. The assay is described as follows: Competitive inhibition of PTP1B (unknown origin) assessed as hydrolysis of para-nitrophenylphosphate by Lineweaver-Burk plot. The method in brief: as §2
Assay [22] concerns the target T4, Tyrosine-protein phosphatase non-receptor type 1 (Homo sapiens). The note with it: 90 uM.
Assay [23] deals with T3, Tyrosine-protein phosphatase non-receptor type 11 (Homo sapiens). The assay is described as follows: Inhibition of SHP2 (unknown origin) assessed as inhibition rate at 90 uM.
The target in assay [24] is Dual specificity protein phosphatase 3 (Homo sapiens) (UniProt P51452). Briefly: Inhibition of VHR (unknown origin) assessed as inhibition rate at 90 uM.
The target in assay [25] is T2, Tyrosine-protein phosphatase non-receptor type 2 (Homo sapiens). The assay is described as follows: Inhibition of TCPTP (unknown origin) assessed as inhibition rate at 90 uM.
In assay [26] the target is Tyrosine-protein phosphatase non-receptor type 6 (Homo sapiens) (UniProt P29350). The assay is described as follows: Inhibition of SHP1 (unknown origin) assessed as inhibition rate at 90 uM.

The values that follow come from ChEMBL document CHEMBL3400011, “Canthinone alkaloids are novel protein tyrosine phosphatase 1B inhibitors” (Bioorg Med Chem Lett, 2015).

Consider `Cc1c2n(C)ccc3c-2n(c(=O)c1=O)c1ccccc31`, for which the IC50 in assay [1] is 24.7 µM. For the same compound, the inhibition amounted to 26.5% in assay [2]; 49.7% in [4]; 23.3% in [5]; 24.4% in assay [6]; 92.1% in [8]. Besides, the Ratio came to 3.8 in the assay listed under Homo sapiens [3], 3.5 in the assay filed under Homo sapiens [7], 3.8 in the assay listed under Homo sapiens [9] and 1.9 in the assay listed under Homo sapiens [11]. Moreover, the Ki in assay [10] was 19.9 µM.
`CCc1c2n(C)ccc3c-2n(c(=O)c1=O)c1ccccc31`: 27.8 µM corresponded to half-maximal inhibition in [1] (IC50). The inhibition in [12] turned out to be 20.6%; in [13] it was 40%; in assay [14], 25%; in assay [16] it was 19.7%; in assay [20], 91%. Further, the Ratio came to 4.6 in the assay filed under Homo sapiens [15], 4.4 in the assay listed under Homo sapiens [17], 2.3 in the assay filed under Homo sapiens [18] and 3.6 in the assay filed under Homo sapiens [19]. Moreover, the pAkt/Akt ratio with HepG2 is recorded as 1.2. In addition, in assay [10], the Ki was 20 µM.
On to `Cn1ccc2c3n(c(=O)c(=O)cc1-3)c1ccccc21`, for which the concentration for half-maximal inhibition (IC50) in [1] is 19.8 µM. The inhibition is 20.6% in [2]; 29% in assay [4]; 16.3% in [5]; 13.2% in [6]; 91.4% in assay [8]. Further, the Ratio in the assay listed under Homo sapiens [3] worked out at 5.6; in the assay filed under Homo sapiens [7] it was 4.4; in the assay listed under Homo sapiens [9] it was 6.9; in the assay listed under Homo sapiens [11] it was 3.2. In addition, in assay [21], the inhibition constant Ki turned out to be 7.07 µM. The pAkt/Akt ratio in the assay on HepG2 amounted to 2.4.
For the compound `COc1ccc2c3ccn(C)c4cc(=O)c(=O)n(c3-4)c2c1`, in [1], the half-inhibitory concentration (IC50) stood at 19.2 µM. Besides, the inhibition in assay [12] turned out to be 28.7%; in [13] it was 15%; in [14], 44.4%; in assay [16], 61.4%; in assay [20], 93.8%. The Ratio in the assay filed under Homo sapiens [15] was 1.5; in the assay filed under Homo sapiens [17], 3.3; in the assay filed under Homo sapiens [18], 6.3; in the assay listed under Homo sapiens [19], 2.1. Besides, in the assay on HepG2, the pAkt/Akt ratio came out at 1.8. Moreover, the Ki in assay [10] came to 12.9 µM.
In turn, `CC(=O)Oc1cc2nccc3c4ccccc4n(c1=O)c23` showed an IC50 in assay [1] of 28.9 µM. In addition, the inhibition in assay [22] was found to be 90.3%; in assay [23] it was 23%; in assay [24], 46%; in assay [25], 22.1%; in assay [26] it was 30.2%. Besides, the pAkt/Akt ratio with HepG2 is given as 2.1. Also, in assay [10], the inhibition constant Ki was 18.4 µM.
In the case of `COc1cc2nccc3c4ccccc4n(c1=O)c23` [5-METHOXYCANTHINONE], the 50% inhibitory concentration (IC50) in [1] was 20.3 µM. Further, the inhibition was 27.5% in [2]; 48.4% in [4]; 18.3% in assay [5]; 22.8% in assay [6]; 91% in assay [8]. The Ratio in the assay filed under Homo sapiens [3] turned out to be 5; in the assay listed under Homo sapiens [7] it was 3.3; in the assay listed under Homo sapiens [9], 4; in the assay listed under Homo sapiens [11], 1.9. Further, in the assay on HepG2, the pAkt/Akt ratio is 1.3. The Ki in [10] was determined as 10.3 µM.

In general, IC50 refers to the concentration that gives 50% inhibition. What is called inhibition is the change of the read-out against control, counted positive when it falls. For orientation: Ki means the equilibrium dissociation constant of an inhibitor or competing ligand from its target.
